We go through six compounds from publication PMC8286339 (ACS chemical biology, 2021).

The target of assay [1] is T1, NTMT1 (Homo sapiens, UniProt Q9BV86).
T1 sequence (Q9BV86 1-223): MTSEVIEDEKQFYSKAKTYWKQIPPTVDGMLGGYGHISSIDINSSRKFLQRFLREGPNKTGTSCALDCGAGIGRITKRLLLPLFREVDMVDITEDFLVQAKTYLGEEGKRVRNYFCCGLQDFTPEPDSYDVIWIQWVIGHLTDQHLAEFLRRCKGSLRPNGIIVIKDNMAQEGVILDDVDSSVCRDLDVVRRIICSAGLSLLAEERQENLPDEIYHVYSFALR
The following applies: read-out: Ki, app; previously developed NTMT1 bisubstrate inhibitors; cited from earlier work.

The target in assay [2] is T2, HemK2/KMT9-Trm112 complex (Homo sapiens, UniProt Q9Y5N5).
T2 sequence (Q9Y5N5 1-214): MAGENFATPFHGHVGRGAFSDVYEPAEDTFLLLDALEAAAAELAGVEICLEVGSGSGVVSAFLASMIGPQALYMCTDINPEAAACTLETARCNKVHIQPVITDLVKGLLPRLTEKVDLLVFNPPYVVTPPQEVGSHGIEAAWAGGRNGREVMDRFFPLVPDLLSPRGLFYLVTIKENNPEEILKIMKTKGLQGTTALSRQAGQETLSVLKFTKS
T2 sequence (Q9UI30 1-125 partner): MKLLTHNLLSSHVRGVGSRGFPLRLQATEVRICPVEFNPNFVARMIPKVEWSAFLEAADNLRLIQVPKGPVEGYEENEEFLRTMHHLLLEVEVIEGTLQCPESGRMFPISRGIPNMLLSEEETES
In words: HemK2-Trm112 methylation inhibition assay. The following applies: read-out: inhibition of activity. The class given is biochemical.

For assay [3], the target named is protein N-terminal methyltransferase 1 (NTMT1), purified recombinant (human) (UniProt Q9BV86). In words: SAHH-coupled fluorescence enzyme inhibition assay.
Assay [4] deals with T1, NTMT1. The assay is described as follows: Pull-down from HeLa cell lysates with immobilized probe, anti-NTMT1 Western blot. The class given is binding. The following applies: 700 mM NaCl wash. The method in brief:
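Lysate was incubated overnight with probe-loaded streptavidin resin, optionally with competitor (10 mM stock) added first; resin alone served as control. Washes used IP buffer, then 700 mM NaCl. Boiled-bead eluates were run on SDS-PAGE and blotted with anti-NTMT1 (1:1000, 4°C overnight) and HRP secondary, with ECL detection.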
In general terms: Immunoblotting shows a protein as a band on a membrane.

Assay [5] deals with T1, NTMT1. In kind it is binding. The note with it: probe immobilized on streptavidin beads. The method in brief:
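Biotinylated probe (100 µM) was loaded overnight onto streptavidin resin in 20 mM Tris, 50 mM KCl, pH 7.5. Purified NTMT1 was bound for 4 h in the same buffer plus 1 mM DTT, then washed until no protein was detected. Elution was stepwise with 500 mM, 1 M, 2 M and 4 M NaCl, moving to the next step once eluate protein approached 0 mg/mL.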

NAH = SAM mimic in which the sulfonium ion is replaced by a nitrogen atom; C3 = 3-carbon linker to the N-terminal alpha-amine

Consider `CC[C@H](C)[C@H](NC(=O)[C@H](CCCNC(=N)N)NC(=O)[C@H](CCCCN)NC(=O)[C@@H]1CCCN1C(=O)CNCCCCN(CC[C@H](N)C(=O)O)C[C@H]1O[C@@H](n2cnc3c(N)ncnc32)[C@H](O)[C@@H]1O)C(=O)N[C@@H](C)C(N)=O` [NAH-C4-GPKRIA], for which, in assay [1], the Ki is 0.13 ± 0.04 nM. Turning to `Nc1ncnc2c1ncn2[C@@H]1O[C@H](C[C@@H](N)CC[C@H](N)C(=O)O)[C@@H](O)[C@H]1O` [sinefungin], in assay [2], the inhibition at 100 µM was about 50%. Turning to NAH-C3-GPK (compound 3) (peptide), the Ki in assay [3] was 41 nM. As for NAH-C3-GPKK-biotin [Probe 6], the “enrichment of NTMT1 from HeLa cell lysates” value in assay [4] is “enriched”. The “salt concentration at which NTMT1 was eluted off the probe” value in assay [5] amounted to 4 M NaCl.

For the compound NAH-C3-PPKRIA ({NAH-C3}-PPKRIA-NH2), the Ki in assay [1] was 39 ± 10 nM. For the compound NAH-C4-GPK (compound 4) (peptide), the Ki in assay [3] was determined as 44 nM.

What is called inhibition is the relative decrease from the control value, in per cent.
